From ChEMBL document CHEMBL3525903 (Drug Metab Dispos, 2013) come the findings set out here.

Data set [1] in a line: Inhibition of human P-glycoprotein expressed in pig LLC-PK1 cells assessed as reduction of [3H]digoxin substrate transport by liquid scintillation counting. It counts as ADME, cell-based. The essentials:
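P-gp-expressing and parental LLC-PK1 monolayers were grown on transwell inserts for 6–7 days to confluence and switched to serum-free M199 1 h before assay. [3H]digoxin was given apical-to-basal or basal-to-apical, with inhibitor in both chambers, at 37 °C, solvent ≤0.5%. Receiver samples were scintillation-counted and Papp taken from the linear phase. Results are % of control BtoA transport, mean ± S.D., n≥3.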

Data set [2] is described as follows: Permeability assessed as human P-glycoprotein-mediated transport across apical to basolateral side expressed in pig LLC-PK1 cells by measuring membrane permeability time by Transwell experiment/liquid scintillation counting. It counts as ADME, cell-based.
Data set [3] addresses T1, Organic anion transporter 3 (Homo sapiens, UniProt Q8TCC7).
T1 sequence (Q8TCC7 whole entry): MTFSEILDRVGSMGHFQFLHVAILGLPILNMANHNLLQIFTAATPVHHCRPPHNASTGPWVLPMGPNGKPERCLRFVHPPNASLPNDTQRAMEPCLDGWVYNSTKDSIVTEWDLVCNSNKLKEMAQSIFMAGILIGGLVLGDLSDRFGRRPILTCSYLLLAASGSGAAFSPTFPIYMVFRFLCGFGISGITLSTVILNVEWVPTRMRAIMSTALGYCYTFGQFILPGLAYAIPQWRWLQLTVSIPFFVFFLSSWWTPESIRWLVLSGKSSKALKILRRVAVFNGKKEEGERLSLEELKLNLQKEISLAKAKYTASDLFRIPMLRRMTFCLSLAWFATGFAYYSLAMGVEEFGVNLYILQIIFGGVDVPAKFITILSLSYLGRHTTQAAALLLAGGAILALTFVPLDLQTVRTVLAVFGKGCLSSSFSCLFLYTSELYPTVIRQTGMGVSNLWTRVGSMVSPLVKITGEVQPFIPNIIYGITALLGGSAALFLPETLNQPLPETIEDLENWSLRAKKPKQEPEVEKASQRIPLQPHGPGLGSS
The data set can be described thus: Inhibition of OAT3 (unknown origin) expressed in HEK293 cells assessed as reduction of [3H]E-sul substrate uptake by liquid scintillation counting. It counts as ADME, cell-based.

Data set [4] deals with T2, Solute carrier organic anion transporter family member 1B1 (Homo sapiens, UniProt Q9Y6L6).
T2 sequence (Q9Y6L6 whole entry): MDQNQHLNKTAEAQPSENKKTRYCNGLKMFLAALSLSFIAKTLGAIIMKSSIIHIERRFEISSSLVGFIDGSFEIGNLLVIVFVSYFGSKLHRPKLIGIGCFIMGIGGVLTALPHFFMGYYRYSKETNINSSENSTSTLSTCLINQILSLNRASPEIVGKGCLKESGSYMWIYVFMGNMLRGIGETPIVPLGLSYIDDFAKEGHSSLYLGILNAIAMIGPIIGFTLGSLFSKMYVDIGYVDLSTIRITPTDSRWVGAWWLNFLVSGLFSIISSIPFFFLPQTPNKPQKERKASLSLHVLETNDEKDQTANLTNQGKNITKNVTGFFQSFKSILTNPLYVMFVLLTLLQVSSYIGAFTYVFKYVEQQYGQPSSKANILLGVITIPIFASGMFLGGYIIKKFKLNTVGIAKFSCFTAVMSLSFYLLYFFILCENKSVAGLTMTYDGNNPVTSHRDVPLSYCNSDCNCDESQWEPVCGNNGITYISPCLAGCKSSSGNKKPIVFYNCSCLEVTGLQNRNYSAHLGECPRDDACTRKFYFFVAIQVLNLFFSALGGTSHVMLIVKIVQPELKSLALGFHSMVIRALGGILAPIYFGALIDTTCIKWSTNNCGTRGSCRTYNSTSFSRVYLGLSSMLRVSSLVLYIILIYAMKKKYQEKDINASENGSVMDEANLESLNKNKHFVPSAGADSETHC
In words: Inhibition of OATP1B1 (unknown origin) expressed in HEK293 cells assessed as reduction of [3H]E217betaG substrate uptake by liquid scintillation counting. It counts as ADME, cell-based.

The subject of data set [5] is P-glycoprotein. The data set can be described thus: Permeability assessed as human P-glycoprotein-mediated of transport of basolateral to apical side expressed in pig LLC-PK1 cells by Transwell experiment/liquid scintillation counting. It counts as ADME, cell-based.
The test system of data set [6] is P-glycoprotein. The data set can be described thus: Permeability assessed as human P-glycoprotein-mediated transport of basolateral to apical side in pig LLC-PK1 cells by measuring nontransporter-related passive membrane permeability by Transwell experiment/liquid scintillation counting. It counts as ADME, cell-based. As to conditions: read-out: permeability.
The subject of data set [7] is P-glycoprotein. The data set can be described thus: Permeability assessed as human P-glycoprotein-mediated transport across apical to basolateral side expressed in pig LLC-PK1 cells at 2 uM by liquid scintillation counting. Format: ADME, cell-based.
Data set [8] addresses T1, Organic anion transporter 3. In words: Inhibition of OAT3 (unknown origin) expressed in HEK293 cells assessed as reduction of [3H]E-sul substrate uptake at 100 uM by liquid scintillation counting. Format: ADME, cell-based. To be noted: hek293, 100 µM. The procedure, abridged:
(§1)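 HEK293 cells transiently transfected with OAT, OATP or OCT plasmid (FuGENE6; 24 h, then 24 h more with sodium butyrate), or stable OCTN1/OCTN2 lines; vector-transfected cells as control. Washed, preincubated 15–60 min at 37 °C in modified Krebs-Henseleit/25 mM HEPES buffer. Uptake of radiolabelled substrate, 100 µM inhibitor. Cells lysed in NaOH and counted by scintillation; counts normalised to medium radioactivity and Lowry protein; vector uptake subtracted.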

The test system of data set [9] is P-glycoprotein. The data set can be described thus: Permeability assessed as human P-glycoprotein-mediated transport across apical to basolateral side expressed in pig LLC-PK1 cells by Transwell experiment/liquid scintillation counting. Format: ADME, cell-based.
The target of data set [10] is T3, OCTN2 (Homo sapiens, UniProt O76082).
T3 sequence (O76082 whole entry): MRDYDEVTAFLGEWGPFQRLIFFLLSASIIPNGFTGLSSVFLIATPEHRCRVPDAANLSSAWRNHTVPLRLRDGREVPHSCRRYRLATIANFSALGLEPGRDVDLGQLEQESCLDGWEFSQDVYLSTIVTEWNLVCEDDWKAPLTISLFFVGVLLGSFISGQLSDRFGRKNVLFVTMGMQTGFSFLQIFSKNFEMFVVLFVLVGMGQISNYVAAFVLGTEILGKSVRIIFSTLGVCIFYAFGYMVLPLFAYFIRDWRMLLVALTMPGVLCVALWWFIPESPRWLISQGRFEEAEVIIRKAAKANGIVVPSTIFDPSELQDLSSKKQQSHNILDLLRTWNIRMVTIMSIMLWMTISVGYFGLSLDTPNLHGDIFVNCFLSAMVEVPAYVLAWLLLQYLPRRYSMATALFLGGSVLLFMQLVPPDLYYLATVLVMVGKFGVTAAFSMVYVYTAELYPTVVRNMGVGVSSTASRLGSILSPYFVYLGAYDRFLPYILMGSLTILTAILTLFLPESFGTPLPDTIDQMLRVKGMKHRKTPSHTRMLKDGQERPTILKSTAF
In words: Inhibition of OCTN2 (unknown origin) expressed in HEK293 cells assessed as reduction of [3H]carnitine substrate uptake at 100 uM by liquid scintillation counting. Format: cell-based. To be noted: HEK293 cells expressing OCTN2, probe [3H]carnitine. The procedure, abridged:
as §1

Data set [11] relates to P-glycoprotein. The data set can be described thus: Permeability assessed as human P-glycoprotein-mediated transport across apical to basolateral side expressed in pig LLC-PK1 cells at 500 uM by liquid scintillation counting. It counts as ADME, cell-based.
Data set [12] has as its system P-glycoprotein. In words: Permeability assessed as human P-glycoprotein-mediated transport of apical to basolateral side in pig LLC-PK1 cells by measuring nontransporter-related passive membrane permeability by Transwell experiment/liquid scintillation counting. It counts as ADME, cell-based. As to conditions: read-out: permeability.

Bounds are passed on as bounds.

Take `CC#CCn1c(N2CCC[C@@H](N)C2)nc2c1c(=O)n(Cc1nc(C)c3ccccc3n1)c(=O)n2C` [LINAGLIPTIN]: the entries for the “inhibition (INH)” value in data set [1] and in [8] were “Dose-dependent effect” and 0%, respectively. Further, in data set [2], the Time is 4.4 h. The IC50 in data set [3] and in [4] was > 100 µM throughout. Further, the values for the Km in data set [5] and in [9] were 154 µM and 220 µM, respectively. The Papp B→A in [6] stood at 14.7 ×10⁻⁶ cm/s. For the same molecule, the Papp A→B at 2 µM in data set [7] was 4.21 ×10⁻⁶ cm/s. Further, the inhibition (usually how much of the control response was suppressed) at 100 µM in data set [10] was 15.5%. The Papp A→B at 500 µM in data set [11] worked out at 26.7 ×10⁻⁶ cm/s. Further, in data set [12], the Papp A→B turned out to be 27.3 ×10⁻⁶ cm/s.
